# The source made the active and inactive calls.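 The calls were made as follows, unless noted: active = inhibition at or above 50% at 10 µM; inactive = inhibition below 50%.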
# Columns and labels:
# [1] = inhibitors of TNFa-induced NFkB p65 translocation, primary screen, imaging, HUVEC, MLSMR starter and 10KST1 sets (AID 438;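 active = inhibition above 20% together with a positive visual image hit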;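 also: compound added about 3h40 before a 20 min TNFalpha stimulation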;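 as to inhibition: signal is the nuclear over cytoplasmic p65 intensity ratio per well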); conditions: HUVEC TNFa-induced p65 nuclear translocation; cell count: measured here: nuclei count (cytotoxicity indicator), at 2.08 µM; inhibition: at 2 µM, stronger effect = higher value, 0% TNFa-plus-vehicle, 100% no-TNFa wells
# [2] = inhibitors of mutant huntingtin aggregation, primary screen, imaging, exon1htt(103Q)mCFP cells, high-content imaging (AID 483;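 active = visual image review flags a hit and inhibition of aggregation exceeds 20%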;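 also: compound exposure lasted 3 days before fixation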;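 as to nuclei count: percent of the per-plate median nuclei count of sample wells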); conditions: exon1htt(103Q)mCFP cell line, aggregate imaging, at 2 µM; inhibition of aggregation: stronger effect = higher value; nuclei count: measured here: cell count, toxicity
# [3] = inhibitors of E-selectin induction by TNFa, primary screen, imaging, HUVEC, immunofluorescence, MLSMR starter and 10KST1 sets (AID 487;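 active = visually confirmed hit in the image check and inhibition above 20%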;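 as to inhibition: signal is fraction of cell area covered by stained E-selectin grains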;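 as to nuclei count: 100% = median nuclei count of all wells on the same plate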); conditions: HUVEC TNFalpha-induced E-selectin immunofluorescence imaging, at 2 µM; inhibition: stronger effect = higher value; nuclei count: measured here: cell number, toxicity
# [4] = target: Voltage-gated potassium channel subunit beta-2 (Rattus norvegicus) (UniProt P62483); experiment: KvBeta enzyme negative modulators, primary screen, biochemical, NADPH fluorescence (AID 622;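 active = fluorescence slope higher than the sample average by over 3 SD, cut at about -0.22 in these data, passing the limit was not always enough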;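 also: slope of raw intensity against log time taken from 70 to 1610 s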); conditions: recombinant KvBeta, 4-cyanobenzaldehyde reduction, at 10 µM, stronger effect = higher value
# Sequence of Voltage-gated potassium channel subunit beta-2 (Rattus norvegicus) (P62483 whole entry, looked up): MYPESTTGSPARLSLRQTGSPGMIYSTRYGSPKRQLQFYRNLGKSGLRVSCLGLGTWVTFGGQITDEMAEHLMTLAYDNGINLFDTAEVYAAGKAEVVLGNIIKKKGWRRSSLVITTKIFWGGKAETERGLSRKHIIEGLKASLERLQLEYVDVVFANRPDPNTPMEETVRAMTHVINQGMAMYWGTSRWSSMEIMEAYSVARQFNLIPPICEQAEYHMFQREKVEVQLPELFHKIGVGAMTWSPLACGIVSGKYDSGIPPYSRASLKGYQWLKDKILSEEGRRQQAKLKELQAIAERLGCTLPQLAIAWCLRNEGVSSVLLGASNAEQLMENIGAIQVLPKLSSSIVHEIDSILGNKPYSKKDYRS
# [5] = target: Voltage-gated potassium channel subunit beta-2 (Rattus norvegicus) (UniProt P62483); experiment: KvBeta positive modulators, primary screen, biochemical, NADPH fluorescence (AID 623;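 active = NADPH fluorescence slope more negative than the mean of all samples by about 3 SD, 99.7% confidence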;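 also: fluorescence intensity change per second fitted from 20 to 320 s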); conditions: Recombinant KvBeta, NADPH fluorescence decrease slope, 10 min; at 10 µM; stronger effect = lower value
# [6] = target: Muscarinic acetylcholine receptor M4 (Homo sapiens) (UniProt P08173); experiment: compounds altering M4/GIRK thallium flux, either direction, primary screen, M4 allosteric agonist project, cell-based, HEK293 M4/GIRK, BTC-AM (AID 625;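 active = fluorescence slope after compound addition differing from the mean of all tested samples at 99.7% confidence, mostly higher but some lower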;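 also: thallium influx through GIRK channels coupled to M4 in HEK293 cells with BTC-AM dye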); conditions: at 10 µM, actives lie on both sides
# Sequence of Muscarinic acetylcholine receptor M4 (Homo sapiens) (P08173 whole entry, looked up): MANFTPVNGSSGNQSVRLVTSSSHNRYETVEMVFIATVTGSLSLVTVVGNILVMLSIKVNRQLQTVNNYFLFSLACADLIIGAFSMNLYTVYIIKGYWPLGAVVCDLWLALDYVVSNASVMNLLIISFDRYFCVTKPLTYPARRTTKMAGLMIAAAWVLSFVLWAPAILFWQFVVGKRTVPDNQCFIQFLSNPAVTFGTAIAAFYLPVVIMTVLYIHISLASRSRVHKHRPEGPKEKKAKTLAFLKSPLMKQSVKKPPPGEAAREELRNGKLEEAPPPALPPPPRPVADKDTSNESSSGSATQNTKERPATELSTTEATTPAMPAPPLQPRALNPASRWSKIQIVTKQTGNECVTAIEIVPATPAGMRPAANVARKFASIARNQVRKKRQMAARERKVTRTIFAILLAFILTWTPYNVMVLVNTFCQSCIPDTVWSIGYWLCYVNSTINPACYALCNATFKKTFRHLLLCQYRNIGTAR
# Procedure, shortened: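 Material: HEK293 cells with M4 receptor and GIRK channels; Times: cells overnight at 37 °C, BTC-AM loading 1 h, reads 2 min total; Technique: kinetic BTC-AM fluorescence sampled at 1 Hz, 10 s pre-addition baseline; Read-out basis: slope over 15–24 s of trace normalized to starting intensity; Controls: carbachol positive, DMSO negative.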
# [7] = inhibitors of Sendai virus-induced IRF3 signaling, primary screen, TLR/RLR signaling modifier project, cell-based, Sendai virus stimulus, luciferase, 10K MLSCN set (AID 602276); conditions: HEK293 RL24 IRF3 luciferase reporter, at 10 µM, stronger effect = higher value;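 also: firefly luciferase from ISG56 promoter only with Renilla not read in this screen; 0% = Sendai virus plus DMSO and 100% = medium plus DMSO without virus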
# [8] = inhibitors of poly I:C-induced TLR3 signaling, primary screen, cell-based, poly I:C stimulus, luciferase, 10K MLSCN set (AID 602277;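 active = inhibition of the reporter signal at or above 50%; inactive = inhibition below 50%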); conditions: HEK293-TLR3 RL24 IRF3 luciferase reporter, at 10 µM, stronger effect = higher value
SMILES,cell count [1],inhibition [1],inhibition of aggregation [2],nuclei count [2] [%],inhibition [3],nuclei count [3] [%],fluorescence slope [4],NADPH fluorescence slope [5],fluorescence slope [6],inhibition [7],inhibition [8]
CC(C(=O)NC1CCCCCC1)N(c1ccccc1)S(C)(=O)=O (stereo not drawn),370,1.9% (inactive),4.5% (inactive),108,-7.4% (inactive),97,-0.548 (inactive),-0.000126 (inactive),0.00352 (inactive),15.7% (inactive),3.26% (inactive)
O=C(c1ccco1)N1CCN(CC(=O)N(C2CCCCC2)C2CCS(=O)(=O)C2)CC1 (stereo not drawn),311,-5.7% (inactive),-12.8% (inactive),75.5,-28.9% (inactive),110,-0.565 (inactive),-5.3e-05 (inactive),0.00633 (inactive),7.31% (inactive),12.1% (inactive)
CC1Cc2cc(/C(O)=C3/C(=O)C(=O)N(CCN4CCOCC4)C3c3cccc(O)c3)ccc2O1 (stereo not drawn),576,-2.7% (inactive),-17.8% (inactive),105,-18.4% (inactive),94.9,-0.573 (inactive),-8.9e-05 (inactive),0.00539 (inactive),-19.1% (inactive),-6.57% (inactive)
Cn1c(Cc2csc(N)n2)nnc1SCC(=O)NC1CCCCC1,662,-3.3% (inactive),-15.2% (inactive),101,16.6% (inactive),91,-0.479 (inactive),1.7e-05 (inactive),0.00433 (inactive),4.63% (inactive),-2.17% (inactive)
COc1ccc(Cn2c(C)nc3c(c2=O)c2nc4ccccc4nc2n3Cc2ccco2)cc1,375,-0.6% (inactive),-1.8% (inactive),100,-42.4% (inactive),119,-0.368 (inactive),-4.4e-06 (inactive),0.00431 (inactive),23.6% (inactive),9.91% (inactive)
COCCn1c(SCC(=O)c2ccccc2)nc2c(c1=O)SC(C)C2 (stereo not drawn),232,7.3% (inactive),-6.9% (inactive),101,-17.9% (inactive),99.1,-0.45 (inactive),-0.000101 (inactive),0.00738 (inactive),1.47% (inactive),7.51% (inactive)
c1ccc(CNC2=NCCC2)nc1,414,-5.7% (inactive),14.2% (inactive),65.8,42.6% (inactive),75.5,-0.586 (inactive),-2.6e-05 (inactive),0.00615 (inactive),1.8% (inactive),10.1% (inactive)
O=S(=O)(NCCSc1ccccc1)c1cccs1,652,-6.3% (inactive),-14.5% (inactive),103,-12.2% (inactive),104,-0.208 (inactive),-2e-05 (inactive),0.00557 (inactive),5.83% (inactive),11.1% (inactive)
O=C(NC1CCCc2ccccc21)C1CCN(S(=O)(=O)c2cnc[nH]2)CC1 (stereo not drawn),529,-10.3% (inactive),-6.4% (inactive),98.8,-6.8% (inactive),111,-0.566 (inactive),-2.6e-05 (inactive),0.00517 (inactive),4% (inactive),19.5% (inactive)
COc1ccccc1OCc1ccc(C(=O)OCC2CCCO2)o1 (stereo not drawn),640,-5% (inactive),-10.7% (inactive),73.2,0.1% (inactive),113,-0.503 (inactive),-0.000334 (inactive),0.00535 (inactive),-10.8% (inactive),-24.7% (inactive)
COc1cc(C(=O)Nc2ccc3c(c2)C(=O)N(CCC(=O)O)C3=O)cc(OC)c1OC,469,2% (inactive),4.8% (inactive),89.5,-37.8% (inactive),87.3,-0.488 (inactive),-4.2e-05 (inactive),0.00491 (inactive),12.6% (inactive),18% (inactive)
C=C(C)CSc1nnc2[nH]c(=O)cc(N)n12,371,0% (inactive),31.5% (inactive),54.8,-70.9% (inactive),116,-0.458 (inactive),-6e-05 (inactive),0.00517 (inactive),15.7% (inactive),14.4% (inactive)
CCn1cc(C(=O)NCC2COc3ccccc3O2)c2cc(OC)c(OC)cc2c1=O (stereo not drawn),481,-29.9% (inactive),-6.2% (inactive),101,-124% (inactive),116,-0.481 (inactive),-6.7e-05 (inactive),0.00554 (inactive),11.8% (inactive),-1.62% (inactive)
O=C(NCc1ccccn1)c1ccc2nc(-c3ccco3)c(-c3ccco3)nc2c1,626,-27.2% (inactive),-52.7% (inactive),82.3,-147% (inactive),103,-0.504 (inactive),-2.5e-05 (inactive),0.00242 (inactive),10.9% (inactive),3.28% (inactive)
CCNC(=O)CC(=O)Nc1ccccc1C(=O)O,725,-14.7% (inactive),11.3% (inactive),90.3,-35.3% (inactive),118,-0.282 (inactive),-2.6e-05 (inactive),0.00586 (inactive),17.2% (inactive),16.6% (inactive)
CCc1nnc(NC(=O)CSc2nc3ccccc3s2)s1,604,7.1% (inactive),-5.7% (inactive),100,-44% (inactive),112,-0.472 (inactive),-5.3e-05 (inactive),0.00516 (inactive),11.9% (inactive),12.6% (inactive)
Cc1cc(NC(=O)Cn2cnc3c2c(=O)n(C)c(=O)n3C)n(-c2ccccc2)n1,580,-38.9% (inactive),1.1% (inactive),99.2,22.7% (inactive),68.4,-0.33 (inactive),-8.3e-05 (inactive),0.00675 (inactive),13.4% (inactive),17% (inactive)
CCCn1c(NCc2ccc3c(c2)OCO3)nc2ccccc21,650,-6.8% (inactive),2.4% (inactive),97.6,32% (inactive),93.5,-0.537 (inactive),-5.7e-05 (inactive),0.00348 (inactive),-9.91% (inactive),-7.89% (inactive)
Cc1sc2nc(SCC(=O)NCc3ccco3)n(CCc3ccccc3)c(=O)c2c1C,589,-17.7% (inactive),-11.6% (inactive),101,-45.3% (inactive),108,-0.394 (inactive),5.5e-06 (inactive),0.0086 (inactive),13.1% (inactive),0.6% (inactive)
CCn1c(=O)cc(SCC(=O)Nc2cccnc2)c2ccccc21,369,-8.6% (inactive),4.3% (inactive),101,-15.9% (inactive),116,-0.463 (inactive),2.2e-05 (inactive),0.00646 (inactive),2.11% (inactive),-5.54% (inactive)
Cc1noc(C)c1S(=O)(=O)NCCN1CCN(c2ccccc2)CC1,413,-5.2% (inactive),-8.9% (inactive),118,-42.6% (inactive),141,-0.546 (inactive),4.8e-05 (inactive),0.0066 (inactive),12.9% (inactive),20.2% (inactive)
O=c1oc2ccccc2c(N2CCCCC2)c1CN1CCCCC1,731,-5.4% (inactive),-7.2% (inactive),108,25.6% (inactive),104,-0.549 (inactive),-6.2e-05 (inactive),0.00538 (inactive),-13.6% (inactive),-1.22% (inactive)
CCCn1c(NCc2cc(C)ccc2O)nc2ccccc21,369,1.4% (inactive),4.3% (inactive),82.1,-16.5% (inactive),49.2,-0.522 (inactive),6.3e-06 (inactive),0.00499 (inactive),18.7% (inactive),19.5% (inactive)
CC(C)(C)n1ncc2c(=O)n(CC(=O)NCCc3ccccc3)cnc21,457,3.9% (inactive),7.3% (inactive),95.2,27.5% (inactive),92.8,-0.595 (inactive),1.3e-05 (inactive),0.0063 (inactive),-40.8% (inactive),-58.1% (inactive)
COc1ccc(-c2cn3cc(C)ccc3n2)cc1OC,442,-10.5% (inactive),-3.3% (inactive),103,-4.7% (inactive),109,-0.357 (inactive),-3e-05 (inactive),0.00466 (inactive),29.4% (inactive),-10.4% (inactive)
CCn1c(SCC(=O)Nc2nccs2)nnc1-c1ccncc1,331,-1.4% (inactive),-8.7% (inactive),110,-20.2% (inactive),129,-0.454 (inactive),-2.4e-05 (inactive),0.00633 (inactive),14.8% (inactive),21.3% (inactive)
Cc1ccc(-c2ccc(=O)n(CCC(=O)NCc3ccccn3)n2)cc1,366,-15.6% (inactive),-2.2% (inactive),99.9,-2.7% (inactive),108,-0.534 (inactive),-3e-05 (inactive),0.00635 (inactive),14.5% (inactive),21.8% (inactive)
CNC(=O)CC(C(=O)O)c1ccc(OCC(C)C)cc1 (stereo not drawn),611,-1.5% (inactive),-15.2% (inactive),114,13.6% (inactive),103,-0.562 (inactive),-8.4e-05 (inactive),0.00333 (inactive),9.55% (inactive),16.9% (inactive)
